The text below walks through data of ChEMBL document CHEMBL1649224, “Involvement of pmrAB and phoPQ in polymyxin B adaptation and inducible resistance in non-cystic fibrosis clinical isolates of Pseudomonas aeruginosa” (2009).

For assay [1], the system named is Pseudomonas aeruginosa. The assay is described as follows: Antibacterial activity against Pseudomonas aeruginosa isolate 9BR by Etest. It counts as functional.
Assay [2] relates to Pseudomonas aeruginosa. The assay is described as follows: Antibacterial activity against Pseudomonas aeruginosa isolate 19BR by Etest. It counts as functional.
In assay [3] the test system is Pseudomonas aeruginosa. The assay is described as follows: Antibacterial activity against Pseudomonas aeruginosa isolate 213BR by Etest. It counts as functional.
The test system of assay [4] is Pseudomonas aeruginosa. The assay is described as follows: Antibacterial activity against Pseudomonas aeruginosa isolate 9BR by Etest in presence of beta-lactamase inhibitor Tazobactam. It counts as functional.
In assay [5] the test system is Pseudomonas aeruginosa. The assay is described as follows: Antibacterial activity against Pseudomonas aeruginosa isolate 19BR by Etest in presence of beta-lactamase inhibitor Tazobactam. It counts as functional.
Assay [6] relates to Pseudomonas aeruginosa. The assay is described as follows: Antibacterial activity against Pseudomonas aeruginosa isolate 213BR by Etest in presence of beta-lactamase inhibitor Tazobactam. It counts as functional.
The test system of assay [7] is Pseudomonas aeruginosa. The assay is described as follows: Antibacterial activity against Pseudomonas aeruginosa isolate 9BR assessed as lowest concentration at which no growth observed after 48 hrs by broth microdilution method. It counts as functional, organism-based. For orientation: Broth dilution looks for growth in wells or tubes with falling amounts of substance.

The test system of assay [8] is Pseudomonas aeruginosa. The assay is described as follows: Antibacterial activity against Pseudomonas aeruginosa isolate 19BR assessed as lowest concentration at which no growth observed after 48 hrs by broth microdilution method. It counts as functional, organism-based. The procedure, abridged:
(§1)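 Broth microdilution per CLSI M7-A6/M100-S15 in cation-adjusted Mueller-Hinton broth, 37°C, 48 h; polymyxin B 0.03 to 32 μg/ml, triplicate runs per isolate. Liberal MIC read as the lowest-concentration well without visible growth; skipped wells (isolated no-growth wells below wells with growth) noted.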

Assay [9] concerns Pseudomonas aeruginosa. The assay is described as follows: Antibacterial activity against Pseudomonas aeruginosa isolate 213BR assessed as lowest concentration at which no growth observed after 48 hrs by broth microdilution method. It counts as functional, organism-based. The procedure, abridged:
as §1

The subject of assay [10] is Pseudomonas aeruginosa. The assay is described as follows: Antibacterial activity against Pseudomonas aeruginosa isolate 9BR assessed as growth after the skipped wells was observed after 48 hrs by broth microdilution method. It counts as functional, organism-based.
Assay [11] concerns Pseudomonas aeruginosa. The assay is described as follows: Antibacterial activity against Pseudomonas aeruginosa isolate 19BR assessed as growth after the skipped wells was observed after 48 hrs by broth microdilution method. It counts as functional, organism-based.
In assay [12] the test system is Pseudomonas aeruginosa. The assay is described as follows: Antibacterial activity against Pseudomonas aeruginosa isolate 213BR assessed as growth after the skipped wells was observed after 48 hrs by broth microdilution method. It counts as functional, organism-based.
In assay [13] the test system is Pseudomonas aeruginosa. The assay is described as follows: Antimicrobial activity against Pseudomonas aeruginosa isolate 19BR assessed as inhibition of growth at 2 ug/ml after 24 hrs. It counts as functional, organism-based. The procedure, abridged:
(§2)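 Growth curves run in triplicate: overnight cultures diluted 1:20 into cation-adjusted Mueller-Hinton broth with 0, 0.125 or 2 μg/ml polymyxin B; OD600 read every 20 min for 24 h.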

Assay [14] deals with Pseudomonas aeruginosa. The assay is described as follows: Antimicrobial activity against Pseudomonas aeruginosa isolate 213BR assessed as inhibition of growth at 2 ug/ml after 24 hrs. It counts as functional, organism-based. The procedure, abridged:
as §2

The test system of assay [15] is Pseudomonas aeruginosa. The assay is described as follows: Increase in arnB gene expression in compound-resistant Pseudomonas aeruginosa isolate 9BR by quantitative PCR analysis. It counts as functional, organism-based. A digest of the protocol:
(§3)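 Cells taken from MIC-plate wells at 0, 0.125 or 2 μg/ml polymyxin B, regrown in 10 ml CAMHB at the same level, shaken at 37°C to OD600 0.5. Total RNA (4 μg) reverse-transcribed; qPCR normalised to rpsL and expressed relative to PAO1 without polymyxin B. Triplicate cultures on separate days from individual MIC plates, each run at least in duplicate.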

Assay [16] concerns Pseudomonas aeruginosa. The assay is described as follows: Increase in PA4773 gene expression in compound-resistant Pseudomonas aeruginosa isolate 9BR by quantitative PCR analysis. It counts as functional, organism-based. The procedure, abridged: as §3
The subject of assay [17] is Pseudomonas aeruginosa. The assay is described as follows: Effect on phoQ gene expression in Pseudomonas aeruginosa PAO1 at 2 ug/ml by quantitative PCR analysis. It counts as functional, organism-based. A digest of the protocol:
(§4)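 Cells from MIC plate wells regrown in cation-adjusted Mueller-Hinton broth with 0, 0.125 or 2 μg/ml polymyxin B at 37°C with shaking to OD600 0.5. Total RNA (4 μg) reverse-transcribed for qPCR of phoQ, arnB and PA4773, with rpsL as control. Expression is relative to untreated PAO1; triplicate biological repeats, each at least in duplicate.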

The test system of assay [18] is Pseudomonas aeruginosa. The assay is described as follows: Effect on arnB gene expression in Pseudomonas aeruginosa PAO1 at 2 ug/ml by quantitative PCR analysis. It counts as functional, organism-based. The procedure, abridged:
as §4

Assay [19] concerns Pseudomonas aeruginosa. The assay is described as follows: Effect on PA4773 gene expression in Pseudomonas aeruginosa PAO1 at 2 ug/ml by quantitative PCR analysis. It counts as functional, organism-based. The procedure, abridged: as §4
The subject of assay [20] is Pseudomonas aeruginosa. The assay is described as follows: Increase in phoQ gene expression in Pseudomonas aeruginosa isolate 19BR at 2 ug/ml by quantitative PCR analysis. It counts as functional, organism-based. A digest of the protocol: as §4
For assay [21], the system named is Pseudomonas aeruginosa. The assay is described as follows: Increase in arnB gene expression in Pseudomonas aeruginosa isolate 19BR at 2 ug/ml by quantitative PCR analysis. It counts as functional, organism-based. The procedure, abridged: as §4
For assay [22], the system named is Pseudomonas aeruginosa. The assay is described as follows: Increase in PA4773 gene expression in Pseudomonas aeruginosa isolate 19BR at 2 ug/ml by quantitative PCR analysis. It counts as functional, organism-based. The procedure, abridged: as §4
Assay [23] concerns Pseudomonas aeruginosa. The assay is described as follows: Increase in phoQ gene expression in Pseudomonas aeruginosa isolate 213BR at 2 ug/ml by quantitative PCR analysis. It counts as functional, organism-based. The procedure, abridged:
as §4

Assay [24] deals with Pseudomonas aeruginosa. The assay is described as follows: Increase in arnB gene expression in Pseudomonas aeruginosa isolate 213BR at 2 ug/ml by quantitative PCR analysis. It counts as functional, organism-based. A digest of the protocol: as §4
Assay [25] concerns Pseudomonas aeruginosa. The assay is described as follows: Increase in PA4773 gene expression in Pseudomonas aeruginosa isolate 213BR at 2 ug/ml by quantitative PCR analysis. It counts as functional, organism-based. The procedure, abridged: as §4
The test system of assay [26] is Pseudomonas aeruginosa. The assay is described as follows: Antimicrobial activity against Pseudomonas aeruginosa PAO1 assessed as outer membrane permeabilization by fluorescence spectrophotometer using NPN fluorescent probe. It counts as functional, organism-based. A digest of the protocol: (§5)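 Cells grown in cation-adjusted Mueller-Hinton broth with 0, 0.125 or 2 μg/ml polymyxin B (preincubation), subcultured 1:100 to mid-log, washed, resuspended to OD600 0.5 in 5 mM HEPES pH 7.2 with 5 μM CCCP. NPN 10 μM final added for baseline. Polymyxin B then added at 0.25–64 μg/ml final; fluorescence ex 350/em 420 nm.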

The subject of assay [27] is Pseudomonas aeruginosa. The assay is described as follows: Antimicrobial activity against Pseudomonas aeruginosa isolate 19BR assessed as outer membrane permeabilization by fluorescence spectrophotometer using NPN fluorescent probe. It counts as functional, organism-based. The procedure, abridged: as §5
For assay [28], the system named is Pseudomonas aeruginosa. The assay is described as follows: Antimicrobial activity against Pseudomonas aeruginosa isolate 9BR assessed as outer membrane permeabilization by fluorescence spectrophotometer using NPN fluorescent probe. It counts as functional, organism-based. A digest of the protocol:
as §5

The test system of assay [29] is Pseudomonas aeruginosa. The assay is described as follows: Antimicrobial activity against Pseudomonas aeruginosa PAO1 assessed as outer membrane permeabilization at 4 ug/ml by fluorescence spectrophotometer using NPN fluorescent probe. It counts as functional, organism-based. A digest of the protocol: as §5
The test system of assay [30] is Pseudomonas aeruginosa. The assay is described as follows: Antimicrobial activity against Pseudomonas aeruginosa isolate 9BR assessed as outer membrane permeabilization at => […] ug/ml by fluorescence spectrophotometer using NPN fluorescent probe. It counts as functional, organism-based.
Assay [31] deals with Pseudomonas aeruginosa. The assay is described as follows: Antimicrobial activity against Pseudomonas aeruginosa isolate 19BR assessed as outer membrane permeabilization at => 8 ug/ml by fluorescence spectrophotometer using NPN fluorescent probe. It counts as functional, organism-based. A digest of the protocol:
as §5

The test system of assay [32] is Pseudomonas aeruginosa. The assay is described as follows: Antimicrobial activity against Pseudomonas aeruginosa PAO1 assessed as outer membrane permeabilization at 0.125 ug/ml by fluorescence spectrophotometer using NPN fluorescent probe. It counts as functional, organism-based. A digest of the protocol: as §5
For assay [33], the system named is Pseudomonas aeruginosa. The assay is described as follows: Antimicrobial activity against 2 ug/ml compound pretreated Pseudomonas aeruginosa isolate 9BR assessed as outer membrane permeabilization at 8 ug/ml by fluorescence spectrophotometer using NPN fluorescent probe. It counts as functional, organism-based. The procedure, abridged: as §5
The test system of assay [34] is Pseudomonas aeruginosa. The assay is described as follows: Antimicrobial activity against 2 ug/ml compound pretreated Pseudomonas aeruginosa isolate 19BR assessed as outer membrane permeabilization at 8 ug/ml by fluorescence spectrophotometer using NPN fluorescent probe. It counts as functional, organism-based. The procedure, abridged:
as §5

Assay [35] has as its system Pseudomonas aeruginosa. The assay is described as follows: Antimicrobial activity against Pseudomonas aeruginosa isolate 9BR assessed as inhibition of growth at 0.25 ug/ml after 24 hrs. It counts as functional, organism-based.

The source made the active and inactive calls. No cut-off for these calls is given here. Some results are limits rather than exact numbers.

Regarding `CO/N=C(\C(=O)N[C@@H]1C(=O)N2C(C(=O)[O-])=C(C[N+]3(C)CCCC3)CS[C@H]12)c1csc(N)n1` [CEFEPIME], the MIC in the assay on Pseudomonas aeruginosa [1], against Pseudomonas aeruginosa [2] and with Pseudomonas aeruginosa [3] was > 256 µg/mL in each case.
With `CC(C)(O/N=C(\C(=O)N[C@@H]1C(=O)N2C(C(=O)[O-])=C(C[n+]3ccccc3)CS[C@H]12)c1csc(N)n1)C(=O)O` [CEFTAZIDIME], the MIC with Pseudomonas aeruginosa [1], with Pseudomonas aeruginosa [2] and against Pseudomonas aeruginosa [3] was > 256 µg/mL throughout.
Consider `O=C(O)c1cn(C2CC2)c2cc(N3CCNCC3)c(F)cc2c1=O` [CIPROFLOXACIN], for which the MIC against Pseudomonas aeruginosa [1], against Pseudomonas aeruginosa [2] and in the assay with Pseudomonas aeruginosa [3] was > 32 µg/mL throughout.
As for `C[C@@H](O)[C@H]1C(=O)N2C(C(=O)O)=C(S[C@@H]3CN[C@H](C(=O)N(C)C)C3)[C@H](C)[C@H]12` [MEROPENEM], the MIC in the assay on Pseudomonas aeruginosa [1], against Pseudomonas aeruginosa [2] and in the assay on Pseudomonas aeruginosa [3] was > 32 µg/mL throughout.
As to `CCN1CCN(C(=O)N[C@@H](C(=O)N[C@@H]2C(=O)N3[C@@H]2SC(C)(C)[C@@H]3C(=O)O)c2ccccc2)C(=O)C1=O` [PIPERACILLIN], the MIC with Pseudomonas aeruginosa [4] was determined as 96 µg/mL; in the assay with Pseudomonas aeruginosa [5], 64 µg/mL; with Pseudomonas aeruginosa [6], 96 µg/mL.
For the compound COLISTIN, the MIC in the assay on Pseudomonas aeruginosa [7] came to 32 µg/mL; in the assay with Pseudomonas aeruginosa [8], 4 µg/mL; in the assay on Pseudomonas aeruginosa [9], 2 µg/mL; in the assay with Pseudomonas aeruginosa [10], 32 µg/mL; in the assay with Pseudomonas aeruginosa [11] it was 4 µg/mL; with Pseudomonas aeruginosa [12] it was 32 µg/mL.
On to POLYMYXIN B, for which the MIC was 64 µg/mL in the assay with Pseudomonas aeruginosa [7]; 0.25 µg/mL with Pseudomonas aeruginosa [8]; 0.5 µg/mL in the assay with Pseudomonas aeruginosa [9]; 64 µg/mL in the assay with Pseudomonas aeruginosa [10]; 8 µg/mL in the assay with Pseudomonas aeruginosa [11]; 8 µg/mL in the assay with Pseudomonas aeruginosa [12]. Also, the MIC is 4 µg/mL against Pseudomonas aeruginosa [1], 1.5 µg/mL with Pseudomonas aeruginosa [2] and 1.5 µg/mL with Pseudomonas aeruginosa [3]. Further, the TIME in the assay with Pseudomonas aeruginosa [13] was found to be 6 h; with Pseudomonas aeruginosa [14], 4 h. For the same compound, the Activity entry in the assay with Pseudomonas aeruginosa [15], in the assay on Pseudomonas aeruginosa [16], with Pseudomonas aeruginosa [26], in the assay with Pseudomonas aeruginosa [27] and in the assay on Pseudomonas aeruginosa [28] was “Dose-dependent effect” each time. In addition, the outcome in the assay with Pseudomonas aeruginosa [17], in the assay on Pseudomonas aeruginosa [18], in the assay on Pseudomonas aeruginosa [19], with Pseudomonas aeruginosa [33] and in the assay with Pseudomonas aeruginosa [34] was inactive. Also, the result in the assay on Pseudomonas aeruginosa [20], with Pseudomonas aeruginosa [21], in the assay with Pseudomonas aeruginosa [22], in the assay on Pseudomonas aeruginosa [23], with Pseudomonas aeruginosa [24] and with Pseudomonas aeruginosa [25] was Active. Besides, the result in the assay on Pseudomonas aeruginosa [29], in the assay with Pseudomonas aeruginosa [30], in the assay with Pseudomonas aeruginosa [31] and in the assay on Pseudomonas aeruginosa [32] was Active. The inhibition result with Pseudomonas aeruginosa [35] is “inactive”.

What is called MIC is the lowest concentration that inhibits growth of the organism.
